# Source: ChEMBL document CHEMBL1131187, “Synthesis, activity, and molecular modeling of new 2, 4-dioxo-5-(naphthylmethylene)-3-thiazolidineacetic acids and 2-thioxo analogues as potent aldose reductase inhibitors” (J Med Chem, 1998)
# Molecular target: Aldo-keto reductase family 1 member B1 (Bos taurus, UniProt P16116)
# Assay: Evaluated in vitro for the inhibition of Aldose reductase.
# Format: functional
# How it was run: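 Partially purified enzyme from beef lenses homogenized in 96 mM phosphate buffer pH 6.2 at 4 °C; supernatant after 1 h centrifugation at 4 °C. Assay at 37 °C in 96 mM phosphate pH 6.2 with NADPH (0.18 mM) and DL-glyceraldehyde (1 mM). Reaction started with NADPH; A340 decrease followed. Blanks included. Four concentrations, five measures each; IC50 by linear regression of % inhibition vs log concentration.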
row,SMILES,IC50
1,COc1c(/C=C2\SC(=O)N(CC(=O)O)C2=O)ccc2ccccc12,150 nM
2,O=C(O)CN1C(=O)S/C(=C\c2cc3ccccc3cc2Cl)C1=O,48 nM
3,COc1cc2ccccc2cc1/C=C1\SC(=O)N(CC(=O)O)C1=O,128 nM
4,O=C(O)CN1C(=O)/C(=C/c2ccc3ccccc3c2[N+](=O)[O-])SC1=S,79 nM
5,O=C(O)CN1C(=O)S/C(=C\c2ccc3ccccc3c2Br)C1=O,51 nM
6,O=C(O)CN1C(=O)S/C(=C\c2cc3ccccc3cc2Br)C1=O,153 nM
7,O=C(O)Cc1nn(Cc2ccc(Br)cc2F)c(=O)c2ccccc12 [PONALRESTAT],7 nM

# Further lines, results first:
row,IC50,SMILES
1,9 nM,COc1c(/C=C2\SC(=S)N(CC(=O)O)C2=O)ccc2ccccc12
2,269 nM,O=C(O)CN1C(=O)S/C(=C\c2ccc3ccccc3c2)C1=O
3,96 nM,O=C(O)CN1C(=O)/C(=C/c2ccc3ccccc3c2)SC1=S
4,20 nM,COc1cc2ccccc2cc1/C=C1\SC(=S)N(CC(=O)O)C1=O
5,101 nM,COc1ccc2cc(/C=C3\SC(=O)N(CC(=O)O)C3=O)ccc2c1
6,67 nM,COc1ccc2cc(/C=C3\SC(=S)N(CC(=O)O)C3=O)ccc2c1
7,11 nM,O=C(O)CN1C(=O)/C(=C/c2ccc3ccccc3c2Br)SC1=S
8,15 nM,O=C(O)CN1C(=O)/C(=C/c2cc3ccccc3cc2Br)SC1=S
